SMILES strings stand for the structures. Activity calls are given as the source filed them. The calls are words filed in the database; no cut-off is given here. Some results are limits rather than exact numbers.

The test system of data set [1] is HEK. Nature of the data set: Inhibition of SOCE channel in tBhQ-treated HEK cells assessed as reduction in calcium entry by measuring residual activity at 10 uM preincubated for 600 secs followed by calcium addition by Fura-2 AM by fluorescence microscopic analysis relative to control. In kind it is cell-based. The following applies: Homo sapiens, time 600.0 sec. The gist of the method:
(§1)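 HEK cells; intracellular Ca2+ stores emptied with tBhQ (50 μM) in the presence of compound at 10 μM. After 600 s, Ca2+ added and intracellular Ca2+ followed by Fura-2 fluorescence microscopy. SOCE given as percent activity vs control; peak amplitude, AUC and slope of the Ca2+ rise evaluated. Traces average 200 cells over three independent experiments; Mann–Whitney U test vs control.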

Data set [2] in a line: Stability in CD-1 mouse liver S9 fraction assessed as parent compound remaining at 50 uM measured after 60 mins by HPLC-UV analysis. In kind it is ADME, subcellular. The following applies: read-out: Stabilty. The gist of the method:
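Incubated in mouse liver MLS9 fraction supplemented with NADPH. Residual parent substrate measured after 1 h. Three independent experiments, mean ± SEM.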

A short description of data set [3]: Stability in CD-1 mouse liver microsomes assessed as parent compound remaining at 50 uM measured after 60 mins by HPLC-UV analysis. The following applies: read-out: Stabilty. It is filed as ADME, Microsome. For orientation: Microsomes from liver hold many membrane-bound enzymes, among them those of drug oxidation.
Data set [4] relates to HEK. Nature of the data set: Activation of SOCE channel in tBhQ-treated HEK cells assessed as increase in AUC of calcium entry at 10 uM preincubated for 600 secs followed by calcium addition by Fura-2 AM by fluorescence microscopic analysis. The settings on record: Homo sapiens, filed as activator, time 600.0 sec. It is filed as cell-based. The gist of the method:
as §1

Data set [5] can be described thus: Cytotoxicity against HEK cells assessed as cell viability at 10 uM measured after 24 hrs by MTT assay relative to control. In kind it is cell-based. The following applies: human, read-out: Activity. In short, it runs like this: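 MTT viability assay in HEK cells with compound at 10 μM.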
(In general: Formazan colour is commonly taken as a measure of viable cells.)

The subject of data set [6] is HEK. In words: Activation of SOCE channel in […] assessed as increase in calcium entry in resting cells at 10 uM […] by Fura-2 AM by fluorescence microscopic analysis. It is filed as cell-based. The following applies: Homo sapiens.

On to `Cc1noc(-c2cnn(-c3ccc(NC(=O)c4ccco4)cc3)c2C(F)(F)F)n1`, for which, in the data set with HEK [1], the Activity worked out at 61.1%. As for `Cc1noc(-c2cnn(-c3ccc(NC(=O)c4c(C)noc4C)cc3)c2C(F)(F)F)n1`, the remaining at 1 h, 50 µM in data set [2] worked out at 99%. With `CCCC(C)OC(=O)c1cnn(-c2ccc(-n3cc(-c4cccc(C(=O)O)c4)nn3)cc2)c1C(F)(F)F` (stereo not drawn), in data set [2], the remaining at 1 h, 50 µM was determined as 74%.

With `Cc1noc(-c2cnn(-c3ccc(NC(=O)c4ccc([N+](=O)[O-])cc4)cc3)c2C(F)(F)F)n1`, the remaining at 1 h, 50 µM in data set [2] is over 99%.

With `Cc1noc(-c2cnn(-c3ccc(NC(=O)c4c(F)cccc4F)cc3)c2C(F)(F)F)n1`, in data set [2], the remaining at 1 h, 50 µM was over 99%. With `COc1ccc(OC)c(-c2ccc(NC(=O)c3ccncc3F)cc2)c1`, the remaining at 1 h, 50 µM in data set [3] is 15%. As to `CCOC(=O)c1cnn(-c2ccc(NC(=O)C(Cl)=C(Cl)Cl)cc2)c1C(F)(F)F`, the remaining at 1 h, 50 µM in data set [2] was 43%.

In the case of `CCCCCC(=O)Nc1ccc(-n2ncc(-c3nc(C)no3)c2C(F)(F)F)cc1`, the result in the data set with HEK [4] was Active. Besides, the remaining at 1 h, 50 µM in data set [2] stood at 91%. The viability at 24 h, 10 µM in data set [5] is 88.5%. The outcome in the data set on HEK [6] was inactive. Consider `Cc1ccc(S(=O)(=O)Nc2ccc(-n3ncc(-c4nc(C)no4)c3C(F)(F)F)cc2)cc1`, for which the remaining at 1 h, 50 µM in data set [2] stood at 76%. For `Cc1noc(-c2cnn(-c3ccc(NC(=O)c4ccc(C#N)c(F)c4)cc3)c2C(F)(F)F)n1`, the remaining at 1 h, 50 µM in data set [2] stood at 73%.
